From ChEMBL document CHEMBL5244266, “Nitrogen-containing naringenin derivatives for reversing multidrug resistance in cancer” (Bioorg Med Chem, 2020)

Experiments:
L5178Y [1] = test: Cytotoxicity against parental mouse L5178Y cells assessed as inhibition of cell growth incubated for 24 hrs by MTT assay; format: functional, cell-based
Summary of the method: (§1)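 L5178Y parental and human ABCB1 retrovirus-transfected lines were grown in McCoy's 5A with 10% heat-inactivated horse serum, and the MDR line was kept under colchicine 60 ng/mL. Cells were seeded at 1×10^4/well and given 2-fold dilutions from 100 μM maximum, in duplicate, for 24 h. MTT was added for 4 h, then SDS/HCl overnight at 37 °C, with OD read at 550 nm (ref 630 nm). Growth inhibition was computed against cell and medium controls, and IC50 came from curve fitting (mean ± SD).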

L5178Y [2] = test: Cytotoxicity against multi-drug resistant mouse L5178Y cells transfected with ABCB1 gene assessed as inhibition of cell growth incubated for 24 hrs by MTT assay; format: functional, cell-based; summary of the method: as §1
L5178Y [3] = test: Modulation of P-glycoprotein mediated Rhodamine-123 efflux in multi-drug resistant mouse L5178Y cells tranfected with ABCB1 gene assessed as fluorescence activity ratio at 2 uM preincubated for 10 mins followed by rhodamine-123 addition and measured after 20 mins by flow cytometric analysis (reference value: 1.01); format: cell-based; conditions: filed as modulator, time 30.0 min
Summary of the method: (§2)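 Cells were held in serum-free McCoy's 5A with compound at 2.0 or 20 μM, verapamil 20 μM as positive control and DMSO 2% as solvent control, for 10 min at room temperature. R123 was then added (5.2 μM final) for 20 min at 37 °C, followed by two washes into PBS and flow cytometry (FL-1 mean fluorescence). FAR = (MDR treated/untreated FL-1) divided by (PAR treated/untreated FL-1).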

L5178Y [4] = test: Synergistic cytotoxicity against multi-drug resistant mouse L5178Y cells transfected with ABCB1 gene assessed as combination index measured after 48 hrs in the presence of doxorubicin by MTT assay; format: functional
Summary of the method: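 This was a fixed-ratio checkerboard in L5178Y-MDR cells, with doxorubicin diluted from 14.7 to 0.1 μM against serial dilutions of the modulator. Cells were seeded at 2×10^5/mL, incubated 48 h, and read by MTT. Each curve was fitted linearly to the Chou–Talalay median-effect equation, keeping only fits with r > 0.90. CI at 50% inhibition is given as the mean ± SD of three CI values from different drug ratios.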

L5178Y [5] = test: Modulation of P-glycoprotein mediated Rhodamine-123 efflux in multi-drug resistant mouse L5178Y cells tranfected with ABCB1 gene assessed as fluorescence activity ratio by measuring fold change at 2 uM preincubated for 10 mins followed by rhodamine-123 addition and measured after 20 mins by flow cytometric analysis relative to verapamil; format: cell-based; conditions: filed as modulator, time 30.0 min; summary of the method: as §2
L5178Y [6] = test: Modulation of P-glycoprotein mediated Rhodamine-123 efflux in multi-drug resistant mouse L5178Y cells tranfected with ABCB1 gene assessed as fluorescence activity ratio by measuring fold change at 20 uM preincubated for 10 mins followed by rhodamine-123 addition and measured after 20 mins by flow cytometric analysis relative to verapamil; format: cell-based; conditions: filed as modulator, time 30.0 min; summary of the method: as §2

SMILES | IC50 (L5178Y [1]) [µM] | IC50 (L5178Y [2]) [µM] | Ratio (L5178Y [3]) | CI (L5178Y [4]) | fold change (FC) (L5178Y [5]) | fold change (FC) (L5178Y [6])
N/N=C1\C[C@@H](c2ccc(O)cc2)Oc2cc(O)cc(O)c21 | ≥ 11.3 | ≥ 11.3 | 0.72 | – | – | –
CN(C)C(=S)N/N=C1\C[C@@H](c2ccc(O)cc2)Oc2cc(O)cc(O)c21 | ≥ 11.3 | ≥ 11.3 | 2.17 | – | – | –
Oc1ccc([C@@H]2C/C(=N\Nc3ccccc3)c3c(O)cc(O)cc3O2)cc1 | ≥ 11.3 | ≥ 11.3 | 1.16 | – | – | –
COc1cc(O)c2c(c1)O[C@H](c1ccc(OCC(O)CNC3CCN(Cc4ccccc4)CC3)cc1)CC2=O (stereo partly drawn) | ≥ 11.3 | ≥ 11.3 | 18.7 | 0.108 | 2 | 6
Oc1ccc([C@@H]2C/C(=N\N=C\c3c[nH]c4ccccc34)c3c(O)cc(O)cc3O2)cc1 | ≥ 11.3 | ≥ 11.3 | 0.95 | – | – | –
O=C(Cc1c[nH]c2ccccc12)N/N=C1\C[C@@H](c2ccc(O)cc2)Oc2cc(O)cc(O)c21 | ≥ 11.3 | ≥ 11.3 | 1 | – | – | –
COc1cc(O)c2c(c1)O[C@H](c1ccc(O)cc1)C/C2=N\NC(=O)c1ccc(N)cc1 | ≥ 11.3 | ≥ 11.3 | 0.96 | – | – | –
O=C(N/N=C1\C[C@@H](c2ccc(O)cc2)Oc2cc(O)cc(O)c21)c1cccs1 (stereo in doubt) | ≥ 11.3 | ≥ 11.3 | 0.92 | – | – | –
COC(=O)C1CCN(CC(O)COc2ccc([C@@H]3CC(=O)c4c(O)cc(OC)cc4O3)cc2)CC1 (stereo partly drawn) | ≥ 11.3 | ≥ 11.3 | 8.01 | – | – | –
COc1cc(O)c2c(c1)O[C@H](c1ccc(O)cc1)C/C2=N\NC(=O)c1cccs1 | 9.4 | 12 | 1.39 | – | – | –
COc1ccc([C@@H]2C/C(=N\NC(=O)c3ccco3)c3c(O)cc(OC)cc3O2)cc1 | 2.7 | 3.4 | 2.24 | – | – | –
COc1ccc([C@@H]2C/C(=N\NC(=O)OCc3ccccc3)c3c(O)cc(OC)cc3O2)cc1 | > 100 | 7.2 | 0.94 | 0.445 | – | –
O=C1C[C@@H](c2ccc(O)cc2)Oc2cc(O)cc(O)c21 [NARINGENIN] | ≥ 11.3 | ≥ 11.3 | 0.72 | – | – | –
COc1cc(O)c2c(c1)O[C@H](c1ccc(O)cc1)C/C2=N\NC(=O)c1ccco1 | ≥ 11.3 | ≥ 11.3 | 1.28 | – | – | –
COc1cc(O)c2c(c1)O[C@H](c1ccc(OCC(O)CCl)cc1)CC2=O (stereo partly drawn) | ≥ 11.3 | ≥ 11.3 | 1.33 | – | – | –
COc1ccc([C@@H]2C/C(=N\NC(=O)c3ccc(N)cc3)c3c(O)cc(OC)cc3O2)cc1 | 3.9 | 1.3 | 1.32 | – | – | –
COc1ccc([C@@H]2C/C(=N\Nc3ccccc3)c3c(O)cc(OC)cc3O2)cc1 | ≥ 11.3 | ≥ 11.3 | 1.8 | – | – | –
COc1cc(O)c2c(c1)O[C@H](c1ccc(OCC(O)Cc3c[nH]c4ccccc34)cc1)CC2=O (stereo partly drawn) | ≥ 11.3 | ≥ 11.3 | 0.86 | – | – | –
COc1cc(O)c2c(c1)O[C@H](c1ccc(OCC(O)CN3CCCCC3)cc1)CC2=O (stereo partly drawn) | 9.3 | 17.4 | 3.08 | – | – | –
COc1cccc(/C=N/N=C2\C[C@@H](c3ccc(O)cc3)Oc3cc(OC)cc(O)c32)c1 | ≥ 11.3 | ≥ 11.3 | 0.78 | – | – | –

SMILES | IC50 (L5178Y [1]) [µM] | IC50 (L5178Y [2]) [µM] | Ratio (L5178Y [3]) | CI (L5178Y [4]) | fold change (FC) (L5178Y [5]) | fold change (FC) (L5178Y [6])
Oc1ccc([C@@H]2C/C(=N\Nc3ccc(Br)cn3)c3c(O)cc(O)cc3O2)cc1 | ≥ 11.3 | ≥ 11.3 | 1.08 | – | – | –
COc1cc(O)c2c(c1)O[C@H](c1ccc(O)cc1)C/C2=N\NC(=O)Cc1c[nH]c2ccccc12 | ≥ 11.3 | ≥ 11.3 | 1.12 | – | – | –
COc1cc(O)c2c(c1)O[C@H](c1ccc(O)cc1)CC2=O [SAKURANETIN] | ≥ 11.3 | ≥ 11.3 | 1.06 | – | – | –
O=C(N/N=C1\C[C@@H](c2ccc(O)cc2)Oc2cc(O)cc(O)c21)OCc1ccccc1 | ≥ 11.3 | ≥ 11.3 | 0.76 | – | – | –
COc1cc(O)c2c(c1)O[C@H](c1ccc(O)cc1)C/C2=N\N | ≥ 11.3 | ≥ 11.3 | 1.26 | – | – | –
COc1ccc([C@@H]2C/C(=N\NC(=O)Cc3c[nH]c4ccccc34)c3c(O)cc(OC)cc3O2)cc1 | 8.6 | 7.5 | 2.47 | – | – | –
Oc1ccc([C@@H]2C/C(=N\Nc3cnccn3)c3c(O)cc(O)cc3O2)cc1 | ≥ 11.3 | ≥ 11.3 | 1.65 | – | – | –
COc1cc(O)c2c(c1)O[C@H](c1ccc(OCC3CO3)cc1)CC2=O (stereo partly drawn) | ≥ 11.3 | ≥ 11.3 | 1.17 | – | – | –
COc1cc(O)c2c(c1)O[C@H](c1ccc(O)cc1)C/C2=N\Nc1ccc(Br)cn1 | 4.3 | 12.7 | 2.1 | – | – | –
COc1cc(O)c2c(c1)O[C@H](c1ccc(OCC(O)CSc3ccccc3)cc1)CC2=O (stereo partly drawn) | ≥ 11.3 | ≥ 11.3 | 0.92 | – | – | –
Cn1cccc1/C=N/N=C1\C[C@@H](c2ccc(O)cc2)Oc2cc(O)cc(O)c21 | ≥ 11.3 | ≥ 11.3 | 0.64 | – | – | –
COc1cc(O)c2c(c1)O[C@H](c1ccc(O)cc1)C/C2=N\NC(=O)OCc1ccccc1 | ≥ 11.3 | ≥ 11.3 | 4.14 | 0.638 | – | 7
COc1cc(O)c2c(c1)O[C@H](c1ccc(O)cc1)C/C2=N\NC(=O)c1ccc(C(F)(F)F)cc1 | ≥ 11.3 | ≥ 11.3 | 0.83 | – | – | –
O=C(N/N=C1\C[C@@H](c2ccc(O)cc2)Oc2cc(O)cc(O)c21)c1ccco1 (stereo in doubt) | ≥ 11.3 | ≥ 11.3 | 0.86 | – | – | –
CCN(CC)CC(O)COc1ccc([C@@H]2CC(=O)c3c(O)cc(OC)cc3O2)cc1 (stereo partly drawn) | ≥ 11.3 | ≥ 11.3 | 4.06 | – | – | –
COc1cc(O)c2c(c1)O[C@H](c1ccc(O)cc1)C/C2=N\Nc1ccccc1 | ≥ 11.3 | ≥ 11.3 | 1.16 | – | – | –
COc1ccc([C@@H]2C/C(=N\Nc3ccc(Br)cn3)c3c(O)cc(OC)cc3O2)cc1 | 8 | 10.7 | 10.7 | – | – | –
COc1ccc([C@@H]2C/C(=N\N)c3c(O)cc(OC)cc3O2)cc1 | ≥ 11.3 | ≥ 11.3 | 0.85 | – | – | –
COc1ccc([C@@H]2CC(=O)c3c(O)cc(OC)cc3O2)cc1 | ≥ 11.3 | ≥ 11.3 | 1.03 | – | – | –
